# The sample as a whole holds a higher share of hits than the screen did.
# CHOP inhibitor: blocks CHOP induction under ER stress; CHO-K1 CHOP-promoter luciferase, tunicamycin-induced, 15-18 h; inhibition, % at 10 µM; 220,000 tested, 3.8% active;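 active = compounds that reduced the stress-induced luciferase reporter signal by more than about 70% of percent inhibition, limit read from the data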;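 note: 0% = tunicamycin plus vehicle and 100% = wells without tunicamycin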
# PvdQ inh: blocks Pseudomonas aeruginosa PvdQ acylase activity; purified PvdQ acylase, fluorescence plate reader; inhibition, % at 10 µM; 340,000 tested, 0.063% active; in the data active = inhibition above about 30%, passing the limit was not always enough;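 note: 0% = vehicle neutral wells and 100% = reference inhibitor wells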
# UPR CHOP act: activators of apoptotic arm of unfolded protein response (CHOP); CHO-CHOP luciferase reporter, UPR activation, luminescence; percent of tunicamycin response over DMSO baseline; activation, % at 10 µM; 330,000 tested, 0.34% active; AID 449763;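 active = at 10 µM dose, activation of 40% or more, normalized to positive control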;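 note: 100% = tunicamycin at 10 µg/mL and 0% = DMSO alone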
#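 Dosing – one dose, 10 µM in 0.5% DMSO · System – CHO-CHOP cells, stable luciferase reporter of PERK-eIF2a-CHOP signalling · Input – 500 cells/well · Control set – tunicamycin 10 µg/mL final as positive, DMSO-only wells as negative · Timing – 6 h compound treatment, 37 °C · Measure – % activation vs tunicamycin · Technique – luminescence read with Steady-Glo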
# UPR XBP1 act: activators of adaptive arm of unfolded protein response (XBP1) | CHO-XBP1 luciferase reporter, IRE1-XBP1 UPR activation, luminescence; percent of tunicamycin response, DMSO as zero | 330,000 tested, 0.33% active | activation, % at 20 µM;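 active = versus positive control, 20 µM dose yields 30% or more activation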;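 note: 100% = tunicamycin at 10 µg/mL and 0% = DMSO only wells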
#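 Material: CHO cell line with stable XBP1 luciferase reporter; schedule: 16-18 h cell attachment at 37 °C, then 6 h compound exposure; signal: glow luminescence from Steady-Glo reagent; medium: serum-containing F12 medium, 10% FBS; benchmarks: tunicamycin 10 µg/mL and vehicle-only wells; read-out: percent activation relative to tunicamycin reference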
# CHOP confirm: confirmation of CHOP induction inhibitors | shares compounds with CHOP inhibitor | CHO-CHOP promoter luciferase reporter, tunicamycin-induced, luminescence | inhibition, % at 10 µM | 2,100 tested, 45% active;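 active = mean of three repeat readings of reporter signal inhibition above a set limit, cut at about 70% in these data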;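 note: 0% = tunicamycin plus vehicle and 100% = wells lacking tunicamycin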
# Starred values were filed as active, the others as inactive; / = no result shown.
SMILES,CHOP inhibitor,PvdQ inh,UPR CHOP act,UPR XBP1 act,CHOP confirm
CCn1c(=O)c(C(=O)Nc2ccccc2)c(O)c2ccccc21,/,10,1,-1,/
Cc1ccc(C)c(OCc2ccc(C(=O)N3N=C(C(F)F)CC3(O)C(F)F)o2)c1 (centres undefined),108*,12,-1,-6,120*
COc1cc(OC)c(OC)cc1/C=N/Nc1ncnc2c1[nH]c1ccccc12,104*,-9,-1,11,72*
Nc1c(S(=O)(=O)c2ccccc2)c2nc3ccccc3nc2n1/N=C/c1cccc(O)c1,103*,-9,4,2,72*
CCCCCCn1c(SCCC)nc2c1c(=O)[nH]c(=O)n2C,99*,-11,1,8,81*
O=[N+]([O-])c1ccc(N/N=C/c2c[nH]c3ccccc23)c(S(=O)(=O)Nc2ccc(Cl)cc2)c1,106*,-2,-1,-1,61
CCC1C(=O)NCCN1C(=O)c1ccc2nc(Cc3cccc(Cl)c3)oc2c1 (centres undefined),/,-8,1,-6,/
CCc1nn(CC(=O)NCCCN(CC)c2cccc(C)c2)c(=O)c2cc3occc3n12,104*,/,1,-2,31
COc1ccc(-c2cc(C(F)(F)F)n3ncc(C(=O)Nc4c(C)n(C)n(-c5ccccc5)c4=O)c3n2)cc1,-8,/,-2,3,/
COc1ccc(-c2cc(C(=O)OCC(=O)NC3CC3)c3ccccc3n2)cc1OC,/,-9,2,2,/
O=c1[nH]c2ccc(S(=O)(=O)N3CCC(Cc4ccccc4)CC3)cc2o1,100*,-2,-1,-2,16
O=C(COC(=O)/C=C/c1ccc2c(c1)OCO2)NC1CC1,33,3,-1,-1,/
Cc1ccc(C(=O)N/C(=C/c2ccco2)C(=O)OCN2C(=O)c3ccccc3C2=O)cc1,27,2,2,-2,/
Cc1ccccc1N1C(=O)CC(Sc2nnc(-c3ccccc3)o2)C1=O (centres undefined),108*,-7,7,-8,4
O=c1cc(-c2c(F)c(F)c(F)c(F)c2F)oc2c(F)c(F)c(F)c(F)c12,109*,/,-9,-5,124*
NNc1ccc2c(C(F)(F)F)cc(C(F)(F)F)nc2n1,-27,-12,-1,-4,/
CC1=C(C(=O)OCCNC(=O)c2ccccc2O)C(c2ccccc2[N+](=O)[O-])C(C(=O)OCC2CCCO2)=C(C)N1 (centres undefined),46,8,2,-2,/
COC(=O)/C(=C(/F)Sc1cc(C)c(O)c(C)c1)C(F)(F)F,98*,-12,35,6,118*
CC1CCC(C(C)C)C(OC(=O)COC(=O)c2cc(O)ccc2N)C1 (centres undefined),105*,-9,23,26,109*
O=C1c2ccccc2C(=O)C1c1nccc2ccccc12,106*,6,-8,-12,104*
CC1=CC(C)(C)n2c(O)c(N=N)c3c(C)c(C)cc1c32,98*,-3,3,0,10
O=C(c1ccc(Cl)cc1)N1CCC(O)(CSc2ccc(Cl)cc2Cl)CC1,109*,-14,0,-2,87*
Cc1cc(C(=O)c2ccccc2)c(NC(=O)CN2CCOCC2)s1,10,-24,-2,-1,/
O=C(Nc1ccc(C(O)(C(F)(F)F)C(F)(F)F)cc1)c1ccc(Cl)c([N+](=O)[O-])c1,107*,1,3,3,117*
Cn1/c(=N/N=C/c2ccc([N+](=O)[O-])cc2)sc2ccccc21,-19,/,/,/,/
SMILES,CHOP inhibitor,PvdQ inh,UPR CHOP act,UPR XBP1 act,CHOP confirm
O=S(=O)(N/N=C/c1ccc(Cl)cc1)c1ccc(Cc2ncc(C(F)(F)F)cc2Cl)s1,100*,7,-1,1,91*
COc1ccc(C2NCCc3c2[nH]c2ccccc32)cc1CSc1nc2ccccc2s1 (centres undefined),99*,-1,/,/,45
CCOc1ccc(CCN2C(=O)C(=O)N([C@H](CCCN(C)Cc3ccccc3)CNCc3ccccc3)C[C@@H]2C(C)C)cc1,3,/,2,1,/
Cc1csc(NC(=O)CSc2nnc3c4ccccc4nc(C(C)(C)C)n23)n1,105*,-12,0,-3,125*
CCOc1ccccc1-c1nc(-c2ccc(NC(=O)Cc3ccccc3OC)cc2)no1,32,6,2,0,/
CCCC(=O)Nc1nc(C(=O)OCC)cs1,-3,10,0,1,/
CCOc1ccc(CSC(=N)N)cc1Cl,10,-1,-2,-1,/
Cn1c(=O)n(Cc2ccccc2)c(=O)c2c1nc1n2CCCN1C1CCCCC1,/,3,1,6,/
O=C(CNC(=S)N(Cc1ccccc1)Cc1ccccc1F)NCCc1ccccc1,35,-11,0,-1,/
